Measured values: ChEMBL document CHEMBL3612009, “Synthesis and structure-activity relationship study of a new series of antiparasitic aryloxyl thiosemicarbazones inhibiting Trypanosoma cruzi cruzain” (Eur J Med Chem, 2015)

Legend:
[1] = test system: Trypanosoma cruzi; assay: Antiparasitic activity against epimastigotes of Trypanosoma cruzi Dm28c assessed as reduction of parasite count after 5 days; assay type: functional; settings: 120 h
[2] = test system: Trypanosoma cruzi; assay: Antiparasitic activity against trypomastigotes of Trypanosoma cruzi Y assessed as reduction of parasite count after 24 hrs; assay type: functional
[3] = Cytotoxicity against BALB/c mouse splenocytes assessed as maximum non-toxic concentration by measuring [3H]-thymidine incorporation after 24 hrs by liquid scintillation counting; assay type: cell-based, Splenocyte
How it was run: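 BALB/c splenocytes, 5 x 10^6 cells/well, given compounds at 1.23, 3.7, 33.33 and 100 µg/mL, 1% DMSO final, triplicate; 24 h at 37 °C, 5% CO2. Then 1.0 µCi [3H]-thymidine added; cells harvested and counted by liquid scintillation. Highest non-cytotoxic concentration taken from % incorporation.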

[4] = test system: Trypanosoma cruzi; assay: Antitrypanosomal activity against amastigote and trypomastigote forms of Trypanosoma cruzi Tulahuen expressing beta-galactosidase gene infected in mouse L-929 cells assessed as inhibition of parasite growth after 7 days by colorimetric betagalactosidase assay; assay type: functional, organism-based; settings: L929, 168 h
[5] = Cytotoxicity against mouse L929 cells assessed as cell viability after 96 hrs by alamarBlue assay; assay type: cell-based
How it was run: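 Uninfected L-929 cells at the same cell number and timing as the beta-galactosidase assay; increasing concentrations starting at the T. cruzi IC50, quadruplicate. After 96 h, alamarBlue added; absorbance at 570 and 600 nm read 6 h later. Viability as % reduction versus untreated; CC50 by linear interpolation.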

[6] = Selectivity index, ratio of CC50 for mouse L929 cells to IC50 for amastigote and trypomastigote forms of Trypanosoma cruzi Tulahuen; assay type: functional
How it was run: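 SI = CC50 in uninfected L-929 fibroblasts (alamarBlue, 96 h) divided by IC50 against intracellular amastigote/trypomastigote forms (beta-galactosidase assay, 7 days).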

[7] = molecular target: Cruzipain (Trypanosoma cruzi) (UniProt P25779); assay: Inhibition of Trypanosoma cruzi catalytic activity of cruzain using Z-FR-AMC as substrate at 50 uM after 10 mins by fluorescence assay
Chain of Cruzipain (Trypanosoma cruzi) (P25779 123-467 limits assumed): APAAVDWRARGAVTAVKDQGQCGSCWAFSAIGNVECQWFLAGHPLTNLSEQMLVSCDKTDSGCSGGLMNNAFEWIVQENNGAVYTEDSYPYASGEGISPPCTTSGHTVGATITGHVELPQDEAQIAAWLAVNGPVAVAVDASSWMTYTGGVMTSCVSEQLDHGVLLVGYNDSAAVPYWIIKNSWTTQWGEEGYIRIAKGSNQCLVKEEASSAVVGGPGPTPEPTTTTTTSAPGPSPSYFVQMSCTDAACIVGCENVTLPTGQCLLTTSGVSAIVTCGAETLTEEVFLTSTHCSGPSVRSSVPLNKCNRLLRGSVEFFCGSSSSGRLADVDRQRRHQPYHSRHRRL

[8] = test system: Trypanosoma cruzi; assay: Antitrypanosomal activity against amastigote and trypomastigote forms of Trypanosoma cruzi Tulahuen expressing beta-galactosidase gene infected in mouse L-929 cells assessed as inhibition of parasite growth at 100 uM after 7 days by colorimetric betagalactosidase assay; assay type: functional; settings: L929, 168 h
[9] = molecular target: Cruzipain (Trypanosoma cruzi, UniProt P25779); assay: Inhibition of Trypanosoma cruzi catalytic activity of cruzain using Z-FR-AMC as substrate after 10 mins by fluorescence assay
Chain of Cruzipain (P25779 whole entry): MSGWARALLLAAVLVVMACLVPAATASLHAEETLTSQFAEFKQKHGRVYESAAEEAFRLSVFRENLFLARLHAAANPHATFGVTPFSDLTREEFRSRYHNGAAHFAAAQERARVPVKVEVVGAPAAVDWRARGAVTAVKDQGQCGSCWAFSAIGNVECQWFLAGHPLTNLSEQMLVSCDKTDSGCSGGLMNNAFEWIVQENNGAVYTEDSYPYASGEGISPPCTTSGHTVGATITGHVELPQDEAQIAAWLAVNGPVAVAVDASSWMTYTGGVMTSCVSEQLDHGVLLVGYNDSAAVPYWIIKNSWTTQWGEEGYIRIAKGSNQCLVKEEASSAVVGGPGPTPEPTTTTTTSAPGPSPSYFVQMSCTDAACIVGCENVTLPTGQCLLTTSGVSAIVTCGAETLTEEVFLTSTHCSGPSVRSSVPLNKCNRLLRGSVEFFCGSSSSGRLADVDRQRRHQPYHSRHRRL

[10] = test system: Trypanosoma cruzi; assay: Antiparasitic activity against trypomastigotes of Trypanosoma cruzi Y assessed as induction of parasite death at 5 uM after 24 hrs using propidium iodide staining after 24 hrs by flow cytometry analysis; assay type: functional
How it was run: (§1)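 Y strain trypomastigotes (4x10^5) in RPMI-1640 with 10% FBS, exposed to test agent for 24 h at 37 °C, 5% CO2; then stained with propidium iodide and analysed by flow cytometry, at least 10,000 events. Read-out is % PI-positive cells versus untreated parasites; Triton X-100 as positive control. Two independent experiments, each concentration in duplicate.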

[11] = test system: Trypanosoma cruzi; assay: Antiparasitic activity against trypomastigotes of Trypanosoma cruzi Y assessed as induction of parasite death at 0.5 uM after 24 hrs using propidium iodide staining after 24 hrs by flow cytometry analysis; assay type: functional; how it was run: as §1

Row | Structure (SMILES) | IC50 [1] [µM] | CC50 [2] [µM] | MNTC at 24 h [3] [nM] | IC50 [4] [µM] | CC50 at 96 h [5] [µM] | Ratio CC50/IC50 [6] | inhibition [7] [%] | inhibition at 100 µM [8] [%] | IC50 [9] [µM] | Activity [10] [%] | Activity [11] [%]
1 | CCc1ccc(OC/C(=N\NC(N)=S)c2ccc(Br)cc2)cc1 | 2.1 | 1.8 | 2600 | 6.4 | < 25.5 | <4 | 75.1 | > 70 | – | – | –
2 | NC(=S)N/N=C(\COc1ccccc1Cl)c1ccc(Br)cc1 | 3.5 | 6 | < 2500 | 13.5 | 25.1 | 1.9 | 58.9 | > 70 | – | – | –
3 | NC(=S)N/N=C(\COc1cccc(Cl)c1Cl)c1ccc(Br)cc1 | 4.4 | 5.7 | 23100 | 10.8 | 23.1 | 2.8 | 81.8 | > 70 | – | – | –
4 | Cc1ccc(/C(COc2ccc(Br)cc2)=N\NC(N)=S)cc1 | 3.7 | 3.1 | 13200 | 7.9 | 13.2 | 1.7 | 70.9 | > 70 | – | – | –
5 | NC(=S)N/N=C(\COc1cccc2ccccc12)c1ccc(Br)cc1 | 3 | 3.4 | 2400 | 48.3 | < 96.5 | <2 | – | > 70 | – | – | –
6 | CNC(=S)N/N=C(/COc1ccc(Br)cc1)c1ccc(F)cc1 | 15.7 | 7.4 | – | – | – | – | 30 | > 70 | – | – | –
7 | NC(=S)N/N=C(\COc1ccc(F)c(Cl)c1)c1ccc(Br)cc1 | 3.4 | 1.7 | 2400 | 9 | 48 | 5.3 | 93.7 | > 70 | 0.07 | 34 | 2.7
8 | NC(=S)N/N=C(\COc1cccc(Cl)c1)c1ccc(Br)cc1 | 2.2 | 1.6 | 2500 | 25.1 | < 50.2 | <2 | 51.8 | > 70 | – | – | –
9 | NC(=S)N/N=C(\COc1ccc2ccccc2c1)c1ccc(Br)cc1 | 5.3 | 5 | 2400 | 13.5 | > 193 | >14.3 | 72.1 | > 70 | – | – | –
10 | COc1cccc(OC/C(=N\NC(N)=S)c2ccc(Br)cc2)c1 | 3.7 | 1.2 | 2500 | 9.9 | 50.7 | 5.1 | 62.8 | > 70 | – | – | –
11 | CNC(=S)N/N=C(/COc1ccc(Br)cc1)c1ccc(OC)cc1 | 4.5 | 3.6 | – | – | – | – | 29.8 | > 70 | – | – | –
12 | COc1ccc(/C(COc2ccc(Br)cc2)=N\NC(=S)Nc2ccccc2)cc1 | 10.2 | – | – | – | – | – | 42.8 | > 70 | – | – | –
13 | NC(=S)N/N=C(/COc1ccc(Br)cc1)c1cccc2ccccc12 | 7.5 | 14.7 | 2400 | 4.8 | 12.1 | 2.5 | 73.6 | > 70 | – | – | –
14 | Fc1ccc(/C(COc2ccc(Br)cc2)=N\NC(=S)Nc2ccccc2)cc1 | – | 15.6 | – | – | – | – | 35 | > 70 | – | – | –
15 | CC(=O)Nc1ccc(OC/C(=N\NC(N)=S)c2ccc(Br)cc2)cc1 | 15.6 | 3.5 | 2400 | 43.2 | 94.9 | 2.2 | 80.7 | > 70 | – | – | –
16 | NC(=S)N/N=C(\COc1ccc(F)cc1)c1ccc(Br)cc1 | 1.8 | 3.1 | 2600 | 15.7 | 52.3 | 3.3 | 84 | > 70 | 0.4 | – | –

Row | Structure (SMILES) | IC50 [1] [µM] | CC50 [2] [µM] | MNTC at 24 h [3] [nM] | IC50 [4] [µM] | CC50 at 96 h [5] [µM] | Ratio CC50/IC50 [6] | inhibition [7] [%] | inhibition at 100 µM [8] [%] | IC50 [9] [µM] | Activity [10] [%] | Activity [11] [%]
17 | NC(=S)N/N=C(\COc1ccc(I)cc1)c1ccc(Br)cc1 | 2.9 | 2.1 | 2100 | 8.6 | < 20.4 | 2.4 | 63.3 | > 70 | – | – | –
18 | COc1ccc(OC/C(=N\NC(N)=S)c2ccc(Br)cc2)cc1 | 1.8 | 3.7 | < 2500 | 8.9 | 102 | 11.4 | 75.8 | > 70 | – | – | –
19 | NC(=S)N/N=C(\COc1cccc(Br)c1)c1ccc(Br)cc1 | 3.9 | 6.2 | 2700 | 149 | > 180 | >1.2 | 81.3 | > 70 | – | – | –
20 | NC(=S)N/N=C(\COc1ccc(Cl)cc1)c1ccc(Br)cc1 | 4.6 | 5.7 | < 2500 | 11.2 | < 25.1 | <2.2 | 73.6 | > 70 | – | – | –
21 | NC(=S)N/N=C(\COc1ccc(-c2ccccc2)cc1)c1ccc(Br)cc1 | 4.1 | 12.3 | 22700 | 76.6 | 90.8 | 1.2 | 63.7 | > 70 | – | – | –
22 | COc1ccc(/C(COc2ccc(Br)cc2)=N\NC(N)=S)cc1 | 3.1 | 5 | 2500 | 11.9 | < 25.4 | <2.1 | 38.7 | > 70 | – | – | –
23 | NC(=S)N/N=C(/COc1ccc(Br)cc1)c1ccc(Br)cc1 | 11.9 | 3.9 | 22600 | < 8.1 | 22.6 | >2.8 | 11.8 | > 70 | – | – | –
24 | NC(=S)N/N=C(\COc1cccc(-c2ccccc2)c1)c1ccc(Br)cc1 | 4.4 | 28.3 | 2300 | > 182 | – | – | 65.4 | > 70 | – | – | –
25 | CC(C)(C)c1ccc(OC/C(=N\NC(N)=S)c2ccc(Br)cc2)cc1 | 5.2 | 2.2 | 2400 | 15.2 | 23.8 | 1.6 | 85.3 | > 70 | – | – | –
26 | NC(=S)N/N=C(/COc1ccc(Br)cc1)c1ccc(-c2ccccc2)cc1 | 3.9 | 2.1 | 2300 | 3.3 | 22.7 | 6.9 | 88.9 | > 70 | 0.6 | – | –
27 | NC(=S)N/N=C(/COc1ccc(Br)cc1)c1ccc(Cl)cc1 | 3.6 | 5.3 | 12500 | 14.8 | 25.1 | 1.7 | 67.5 | > 70 | – | – | –
28 | NC(=S)N/N=C(/COc1ccc(Br)cc1)c1ccc(F)cc1 | 3.8 | 3.6 | 2600 | 10.7 | < 26.2 | <2.5 | 53.1 | > 70 | – | – | –
29 | NC(=S)N/N=C(/COc1ccc(Br)cc1)c1ccccc1 | 14.5 | 2.4 | 68600 | 10.2 | < 27.5 | <2.7 | 67.6 | > 70 | – | – | –
30 | CC1CS(=O)(=O)CCN1/N=C/c1ccc([N+](=O)[O-])o1 (stereo not given) [NIFURTIMOX] | – | 2.7 | – | – | – | – | – | – | – | – | –
31 | NC(=S)N/N=C(\COc1ccccc1)c1ccc(Br)cc1 | 3 | 6.6 | 137000 | 5.4 | 54.9 | 10.2 | 61.8 | > 70 | – | – | –
